Experiment [1] deals with T1, Protein arginine N-methyltransferase 7 (Homo sapiens, UniProt Q9NVM4).
T1 sequence (Q9NVM4 whole entry): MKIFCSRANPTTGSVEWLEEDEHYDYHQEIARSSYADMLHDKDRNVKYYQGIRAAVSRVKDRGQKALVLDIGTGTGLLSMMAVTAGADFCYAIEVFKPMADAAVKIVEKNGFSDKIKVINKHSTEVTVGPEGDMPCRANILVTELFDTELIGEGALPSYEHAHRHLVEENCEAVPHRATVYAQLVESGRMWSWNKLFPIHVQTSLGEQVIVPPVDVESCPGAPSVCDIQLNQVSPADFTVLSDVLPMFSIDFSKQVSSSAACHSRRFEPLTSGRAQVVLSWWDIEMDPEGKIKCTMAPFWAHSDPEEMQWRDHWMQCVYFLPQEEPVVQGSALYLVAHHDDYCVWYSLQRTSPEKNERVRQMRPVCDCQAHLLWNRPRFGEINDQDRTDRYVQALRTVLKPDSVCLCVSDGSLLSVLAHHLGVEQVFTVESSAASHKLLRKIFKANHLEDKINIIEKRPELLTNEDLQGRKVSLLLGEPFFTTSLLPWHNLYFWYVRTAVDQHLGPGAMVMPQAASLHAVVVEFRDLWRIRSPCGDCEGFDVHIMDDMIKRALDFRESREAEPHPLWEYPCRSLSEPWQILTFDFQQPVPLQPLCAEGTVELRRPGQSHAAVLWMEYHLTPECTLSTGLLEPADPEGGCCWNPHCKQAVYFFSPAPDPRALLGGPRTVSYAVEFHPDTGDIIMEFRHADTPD
In words: Inhibition of recombinant GST-tagged PRMT7 (unknown origin) expressed in Escherichia coli using biotin-labeled SMD1 as substrate incubated for 120 mins in presence of [3H]-SAM cofactor by scintillation proximity assay. The procedure, abridged:
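The inhibitor was serially diluted and added to the enzyme, [3H]-SAM and substrate mixture, and methylated substrate was quantified by scintillation proximity assay. Reactions were held at initial rate, with yield under 10% and substrate near Km. PRMT3, PRMT8 and G9a were His-tagged human proteins, and PRMT7 was GST-tagged, all expressed in E. coli and affinity-purified.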
In general terms: SPA uses beads or plates that emit light when radiolabelled molecules are held near them.

Another experiment deals with CMK. In words: Antiproliferative activity against human CMK cells assessed as inhibition of cell growth measured after 72 hrs by CellTiter-Glo assay. In kind it is functional, cell-based. The procedure, abridged:
(§1)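 Cells were cultured with the test agent, serially diluted, for 72 h. The control received the same amount of DMSO. Cell viability was then measured, and IC50 values were taken from sensitivity curves.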
(In general: Cellular ATP, detected with luciferase, serves as a proxy for viable cell number.)

The next experiment relates to K562. In words: Antiproliferative activity against human K562 cells assessed as inhibition of cell growth measured after 72 hrs by CellTiter-Glo assay. In kind it is functional, cell-based. The settings on record: K562, 72 h. The procedure, abridged:
as §1

pIC50: −log10 of the molar value.

The pIC50 is the IC50 on a negative log10 scale, so that one unit is a factor of ten. As to `N=C(N)c1ccc(Nc2ccc(-c3cc4ccc(C(=N)N)cc4[nH]3)cc2)cc1`, the values for the pIC50 (in experiment [1]; with CMK; with K562) were 4.63, 5.88 and 5.97, respectively.
